One data set concerns Hepatitis C virus. Nature of the data set: Antiviral activity against HCV infected in HuH7 Clone B cells assessed as inhibition of viral replication after 5 days by RT-PCR method. It counts as functional, organism-based, Hepacivirus hominis. The conditions noted are these: 120 h. In outline:
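Huh7 cells carrying a subgenomic HCV replicon; HCV RNA extracted and amplified to measure replication inhibition. Tested up to 10 μM, and EC50 and EC90 are reported.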

Data set [1] is described as follows: Cytotoxicity against human PBMC after 6 days by trypan blue exclusion assay. The format is cell-based. The settings on record: PBMC (peripheral blood mononuclear cells).
The nature of data set [2]: Cytotoxicity against human CEM cells after 6 days by trypan blue exclusion assay. The settings on record: CEM (CCRF-CEM) cells. The format is cell-based.
Data set [3] in a line: Cytotoxicity against African green monkey Vero cells after 3 days by hemocytometry. The format is cell-based. The conditions noted are these: chlorocebus sabaeus.
Data set [4] can be described thus: Cytotoxicity against human HuH7 cells infected with HCV assessed as reduction in cellular rRNA level after 96 hrs by qRT-PCR analysis. It counts as cell-based, Huh-7. The procedure, abridged: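 Huh7 toxicity was read in the same wells as the replicon assay, by extracting and amplifying cellular rRNA alongside HCV RNA.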
(In general: In qPCR the cycle at which signal appears reflects the starting amount.)

The structures appear in SMILES notation.

Consider `CCOC(=O)[C@H](C)NP(=O)(OC[C@H]1O[C@@H](n2cnc3c(N=[N+]=[N-])nc(N)nc32)[C@](C)(O)[C@@H]1O)Oc1ccccc1` (stereo not given in full), for which the EC50 – broadly, the concentration that produces a half-maximal response – in the data set with Hepatitis C virus came to 2.4 µM. Moreover, the EC90 (commonly the point of the concentration-response curve where the effect stands at 90%) in the data set on Hepatitis C virus turned out to be 7.7 µM. For the same molecule, the cytotoxic concentration (CC50) at 144 h in data set [1] and in data set [2] was more than 100 µM in each case. Besides, the CC50 – broadly, the concentration giving 50% cytotoxicity – at 72 h in data set [3] is more than 100 µM. Further, the CC50 at 96 h in data set [4] was more than 10 µM.

Take `CONc1nc(N)c2ncn([C@@H]3O[C@H](CO)[C@@H](O)[C@@]3(C)O)c2n1`: in the data set with Hepatitis C virus, the EC50 was more than 10 µM and the EC90 was more than 10 µM. The CC50 at 144 h in data set [1] was more than 100 µM. Further, the CC50 at 144 h in data set [2] was more than 100 µM. The CC50 at 72 h in data set [3] is more than 100 µM. Also, the CC50 at 96 h in data set [4] is more than 10 µM.

Regarding `CCOC(=O)[C@H](C)NP(=O)(OC[C@H]1O[C@@H](n2cnc3c(OC)nc(ONC(=O)OCc4ccccc4)nc32)[C@](C)(O)[C@@H]1O)Oc1ccccc1` (stereo not given in full), in the data set on Hepatitis C virus, the EC50 is 4.1 µM and the EC90 is 9.2 µM. Moreover, the 50% cytotoxic concentration (CC50) at 144 h in data set [1] is more than 100 µM. This molecule also registered a CC50 at 144 h in data set [2] of 24 µM. Moreover, the CC50 at 72 h in data set [3] is more than 100 µM. Besides, in data set [4], the CC50 at 96 h is more than 33 µM.

As for `CCOC(=O)[C@H](C)NP(=O)(OC[C@H]1O[C@@H](n2cnc3c(OC)nc(O)nc32)[C@](C)(O)[C@@H]1O)Oc1ccccc1` (stereo not given in full), in the data set with Hepatitis C virus, the EC50 was more than 10 µM and the EC90 was more than 10 µM. In data set [1], this molecule showed a cytotoxic concentration (CC50) at 144 h of more than 100 µM. In data set [2], this molecule displayed a CC50 at 144 h of more than 100 µM. The molecule also yielded a CC50 at 72 h in data set [3] of more than 100 µM. For the same molecule, the CC50 at 96 h in data set [4] was more than 10 µM.

With `C[C@@]1(O)[C@H](O)[C@@H](CO)O[C@H]1n1cnc2c(N)nc(O)nc21`, the EC50 with Hepatitis C virus is more than 10 µM. Also, the EC90 with Hepatitis C virus is more than 10 µM. The CC50 at 144 h in data set [1] and in data set [2] was more than 100 µM each time. The molecule also registered a CC50 at 72 h in data set [3] of more than 100 µM. Also, the CC50 at 96 h in data set [4] is more than 10 µM.

`CCOC(=O)[C@H](C)NP(=O)(OC[C@H]1O[C@@H](n2cnc3c(OC)nc(OC)nc32)[C@](C)(O)[C@@H]1O)Oc1ccccc1` (stereo not given in full): the EC50 in the data set with Hepatitis C virus was more than 10 µM. Moreover, the EC90 in the data set with Hepatitis C virus is more than 10 µM. Besides, the CC50 at 144 h in data set [1] and in data set [2] was more than 100 µM each time. Further, in data set [3], the CC50 at 72 h was more than 100 µM. The CC50 at 96 h in data set [4] is more than 10 µM.

Take `C[C@@]1(O)[C@H](O)[C@@H](CO)O[C@H]1n1cnc2c(N)nc(N=[N+]=[N-])nc21`: in the data set on Hepatitis C virus, the EC50 is more than 10 µM and the EC90 was more than 10 µM. This molecule yielded a CC50 at 144 h in data set [1] of more than 100 µM. The molecule also showed a CC50 at 144 h in data set [2] of more than 100 µM. The same molecule gave a CC50 at 72 h in data set [3] of more than 100 µM. In addition, in data set [4], the CC50 at 96 h was more than 10 µM.

Take `C[C@@]1(O)[C@H](O)[C@@H](CO)O[C@H]1n1cnc2c(N)nc(Cl)nc21`: the EC50 in the data set with Hepatitis C virus is more than 10 µM. Besides, in the data set on Hepatitis C virus, the EC90 is more than 10 µM. The CC50 at 144 h in data set [1] and in data set [2] was more than 100 µM each time. This molecule also yielded a CC50 at 72 h in data set [3] of more than 100 µM. For the same molecule, the CC50 at 96 h in data set [4] was more than 10 µM.

For the molecule `COc1nc(ONC(=O)OCc2ccccc2)nc2c1ncn2[C@@H]1O[C@H](CO)[C@@H](O)[C@@]1(C)O`, in the data set on Hepatitis C virus, the EC50 was more than 10 µM and the EC90 was more than 10 µM. In data set [1], this molecule came in with a CC50 at 144 h of more than 100 µM. In addition, the CC50 at 144 h in data set [2] was more than 100 µM. Also, the CC50 at 72 h in data set [3] was more than 100 µM. The CC50 at 96 h in data set [4] is more than 10 µM.

With `COc1nc(Cl)nc2c1ncn2[C@@H]1O[C@H](CO)[C@@H](O)[C@@]1(C)O`, in the data set on Hepatitis C virus, the EC50 was more than 10 µM and the EC90 was more than 10 µM. In data set [1], this molecule displayed a CC50 at 144 h of more than 100 µM. The same molecule gave a CC50 at 144 h in data set [2] of more than 100 µM. In data set [3], the CC50 at 72 h was more than 100 µM. Further, the CC50 at 96 h in data set [4] was more than 10 µM.

For `CCOC(=O)[C@H](C)NP(=O)(OC[C@H]1O[C@@H](n2cnc3c(OC)nc(Cl)nc32)[C@](C)(O)[C@@H]1O)Oc1ccccc1` (stereo not given in full), in the data set with Hepatitis C virus, the EC50 was 6.3 µM. Besides, in the data set with Hepatitis C virus, the EC90 worked out at 9.9 µM. Besides, the CC50 at 144 h in data set [1] and in data set [2] was more than 100 µM each time. Further, the CC50 at 72 h in data set [3] is more than 100 µM. Besides, in data set [4], the half-maximal cytotoxic concentration (CC50) at 96 h is more than 10 µM.

Consider `CCOC(=O)[C@H](C)NP(=O)(OC[C@H]1O[C@@H](n2cnc3c(N)nc(NOC)nc32)[C@](C)(O)[C@@H]1O)Oc1ccccc1` (stereo not given in full), for which, in the data set with Hepatitis C virus, the EC50 is more than 10 µM and the EC90 is more than 10 µM. In data set [1], this molecule came in with a CC50 at 144 h of more than 100 µM. The same molecule gave a CC50 at 144 h in data set [2] of more than 100 µM. Also, the CC50 at 72 h in data set [3] was 18 µM. Besides, the CC50 at 96 h in data set [4] is more than 10 µM.

`C[C@@]1(O)[C@H](O)[C@@H](CO)O[C@H]1n1cnc2c(ONC(=O)OCc3ccccc3)nc(N)nc21`: the EC50 in the data set with Hepatitis C virus turned out to be 2.4 µM. Besides, in the data set on Hepatitis C virus, the EC90 was 8 µM. Besides, the CC50 at 144 h in data set [1] and in data set [2] was more than 100 µM in each case. In data set [3], this molecule came in with a CC50 at 72 h of more than 100 µM. For the same molecule, the CC50 at 96 h in data set [4] is more than 10 µM.

`CCOC(=O)[C@H](C)NP(=O)(OC[C@H]1O[C@@H](n2cnc3c(N)nc(ONC(=O)OCc4ccccc4)nc32)[C@](C)(O)[C@@H]1O)Oc1ccccc1` (stereo not given in full): in the data set on Hepatitis C virus, the EC50 came to 4.8 µM and the EC90 was determined as 10 µM. In data set [1], the CC50 at 144 h is more than 100 µM. Moreover, in data set [2], the CC50 at 144 h was more than 100 µM. In data set [3], the CC50 at 72 h is more than 100 µM. In data set [4], the CC50 at 96 h was more than 33 µM.

In the case of `CCOC(=O)[C@H](C)NP(=O)(OC[C@H]1O[C@@H](n2cnc3c(NOC)nc(N)nc32)[C@](C)(O)[C@@H]1O)Oc1ccccc1` (stereo not given in full), in the data set on Hepatitis C virus, the EC50 amounted to 0.3 µM and the EC90 turned out to be 1 µM. This molecule also displayed a CC50 at 144 h in data set [1] of more than 100 µM. The CC50 at 144 h in data set [2] was 32 µM. The same molecule yielded a CC50 at 72 h in data set [3] of more than 100 µM. In data set [4], the CC50 at 96 h was more than 10 µM.

For `CONc1nc(N)nc2c1ncn2[C@@H]1O[C@H](CO)[C@@H](O)[C@@]1(C)O`, the EC50 with Hepatitis C virus was more than 10 µM. Also, the EC90 with Hepatitis C virus is more than 10 µM. Also, the CC50 at 144 h in data set [1] and in data set [2] was more than 100 µM throughout. Besides, in data set [3], the CC50 at 72 h is more than 100 µM. Further, in data set [4], the CC50 at 96 h is more than 10 µM.

On to `C=C(OCC)c1nc(N)nc2c1ncn2[C@@H]1O[C@H](COP(=O)(N[C@@H](C)C(=O)OCC)Oc2ccccc2)[C@@H](O)[C@@]1(C)O` (stereo not given in full), for which, in the data set on Hepatitis C virus, the EC50 is more than 10 µM and the EC90 was more than 10 µM. Further, the CC50 at 144 h in data set [1] is more than 100 µM. In data set [2], the CC50 at 144 h was more than 100 µM. For the same molecule, in data set [3], the CC50 at 72 h is more than 100 µM. Also, the CC50 at 96 h in data set [4] was more than 10 µM.

For the molecule `CCOC(=O)[C@H](C)NP(=O)(OC[C@H]1O[C@@H](n2cnc3c(N)nc(Cl)nc32)[C@](C)(O)[C@@H]1O)Oc1ccccc1` (stereo not given in full), in the data set with Hepatitis C virus, the EC50 stood at 1.7 µM and the EC90 amounted to 5.3 µM. Further, the CC50 at 144 h in data set [1] was more than 100 µM. This molecule had a CC50 at 144 h in data set [2] of more than 100 µM. For the same molecule, the CC50 at 72 h in data set [3] is more than 100 µM. Also, the CC50 at 96 h in data set [4] is more than 10 µM.

Consider `COc1nc(O)nc2c1ncn2[C@@H]1O[C@H](CO)[C@@H](O)[C@@]1(C)O`, for which the EC50 in the data set with Hepatitis C virus was more than 10 µM. Besides, the EC90 in the data set on Hepatitis C virus is more than 10 µM. Further, the CC50 at 144 h in data set [1] and in data set [2] was more than 100 µM each time. The CC50 at 72 h in data set [3] is more than 100 µM. Besides, in data set [4], the CC50 at 96 h was more than 10 µM.

In the case of `CCOC(=O)[C@H](C)NP(=O)(OC[C@H]1O[C@@H](n2cnc3c(N)nc(O)nc32)[C@](C)(O)[C@@H]1O)Oc1ccccc1` (stereo not given in full), the EC50 in the data set on Hepatitis C virus is more than 10 µM. Moreover, the EC90 in the data set on Hepatitis C virus is more than 10 µM. In addition, the CC50 at 144 h in data set [1] and in data set [2] was more than 100 µM throughout. For the same molecule, in data set [3], the CC50 at 72 h is more than 100 µM. Moreover, the CC50 at 96 h in data set [4] was more than 10 µM.

The record behind these values is ChEMBL document CHEMBL3792308, “Synthesis and Evaluation of 2,6-Modified Purine 2'-C-Methyl Ribonucleosides as Inhibitors of HCV Replication” (ACS Med Chem Lett, 2016).
